Assay outcomes: PubChem, several laboratories
PREPL inh: inhibitors of human prolyl oligopeptidase-like enzyme PREPL. recombinant PREPL, fluorescence polarization activity-based probe. inhibition, % at 5.96 µM. 320,000 compounds, 0.68% hits; in the data active = inhibition above about 43%;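 note: 0% = enzyme with DMSO and 100% = wells lacking enzyme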
PP5 primary: inhibitors of human protein phosphatase 5 (PP5); P53041; purified PP5c, OMFP substrate fluorescence; inhibition, % at 6.7 µM; 320,000 compounds, 0.18% hits;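 active = inhibition above the campaign's mean inhibition across all tested compounds plus 3 SD, cut at about 9.5% in these data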;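 note: 0% = DMSO only and 100% = 100 µM cantharidin control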
UCH37 DUB inh: human UCH37 deubiquitinating enzyme inhibition; 330,000 compounds, 0.33% hits; purified proteasome/UCH37, Ub-AMC cleavage fluorescence; Q9Y5K5; inhibition, % (no concentration beside the values); AID 588478;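 active = mean inhibition over replicate wells above about 20%, limit read from the data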;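 note: 0% = compound-free wells with enzyme and 100% = wells lacking proteasome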
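Schedule: 30 min plus 25 min, room temperature / Material: human UCH37 within purified proteasomes / Technique: AMC fluorescence intensity at 355/460 nm / Buffer or medium: pH 7.4 Tris-HCl (50 mM) with ovalbumin, ATP-MgCl2, DTT / Controls: wells without proteasome as full block, compound-free enzyme plus substrate as uninhibited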
CTSL1 counter: blocks F. hepatica cathepsin L1 in PFM18AAP counter-screen | 300,000 compounds, 0.49% hits | recombinant F. hepatica cathepsin L1, Z-Leu-Arg-MCA fluorescence | inhibition, % at 5.96 µM;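 active = inhibition above the mean of all tested compounds plus 3 SD, set per screening campaign, cut at about 17% in these data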;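 note: 0% = plate median of test compound wells and 100% = 1 µM Z-Phe-Ala-diazomethylketone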
PP1 inh: blocks human PP1-alpha phosphatase, a PP5 counter-screen. P62136. purified PP1alpha, OMFP fluorescence. inhibition, % at 6.7 µM. 320,000 compounds, 0.9% hits;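 active = inhibition above the mean inhibition of all tested compounds plus 3 SD, computed separately for each screening campaign, cut at about 15% in these data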
Target sequence (P62136 whole entry, looked up): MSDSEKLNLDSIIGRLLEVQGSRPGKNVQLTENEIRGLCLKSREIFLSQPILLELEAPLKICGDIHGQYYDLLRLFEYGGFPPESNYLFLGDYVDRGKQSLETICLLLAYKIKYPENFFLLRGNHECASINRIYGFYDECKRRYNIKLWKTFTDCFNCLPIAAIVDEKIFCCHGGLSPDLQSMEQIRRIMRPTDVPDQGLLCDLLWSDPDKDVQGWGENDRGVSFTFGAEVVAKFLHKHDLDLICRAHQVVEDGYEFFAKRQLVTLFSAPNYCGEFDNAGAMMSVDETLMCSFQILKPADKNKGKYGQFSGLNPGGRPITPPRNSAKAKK
UBC13 inh: blocks human UBC13 polyubiquitin chain formation; P61088; TR-FRET; inhibition, % at 20 µM; 330,000 compounds, 0.47% hits; in the data active = inhibition above about 45%, passing the limit was not always enough; inconclusive = no clear call, values can overlap the other calls
Target sequence (P61088 whole entry, looked up): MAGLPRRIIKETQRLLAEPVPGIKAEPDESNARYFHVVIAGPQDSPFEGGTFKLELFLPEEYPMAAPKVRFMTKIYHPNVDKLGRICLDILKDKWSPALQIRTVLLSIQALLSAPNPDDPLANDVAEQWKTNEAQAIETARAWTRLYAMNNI
Casp3 UBC13 ctr: caspase-3 inhibition (UBC13 counter-screen) | shares compounds with UBC13 inh | Recombinant caspase-3, Caspase-Glo 3/7 luminescence, 60 min | inhibition, % at 20 µM | 1,400 compounds, 4% hits | AID 488856;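 active = mean inhibition across replicates above about 26%, limit read from the data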;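 note: plate controls were DMSO with caspase-3 for no effect and DMSO wells lacking enzyme for full effect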
UBC13 confirm: human UBC13 polyubiquitin inhibition, confirmed. 1,400 compounds, 68% hits. inhibition, % at 10 µM. shares compounds with UBC13 inh. UBC13 polyubiquitination, TR-FRET, biochemical; in the data active = inhibition above about 45%; inconclusive = no clear call, values can overlap the other calls
Active calls of the source: *; i = inactive; ? = inconclusive; / = no result given. Compounds with a hit are over-represented: about 2.3% of the library has one in this group of screens.

SMILES	PREPL inh	PP5 primary	UCH37 DUB inh	CTSL1 counter	PP1 inh	UBC13 inh	Casp3 UBC13 ctr	UBC13 confirm
c1ccc(CCCCN2C(Nc3ccccc3)=NC[C@@H]2Cc2ccccc2)cc1	-6	3	-1	-1	5	49*	-4	17
O=C(NN=Cc1ccc(-c2ccc([N+](=O)[O-])cc2)o1)C(O)c1ccccc1 (stereo not drawn)	/	/	8	/	/	/	/	/
N#C/C(=C(/O)CSc1ccccn1)c1nc2ccccc2s1	18	0	16	11	2	-20	/	/
COc1ccc(C=NNC(=O)CC#N)cc1Oc1nc(Cl)ncc1F	/	/	2	/	/	/	/	/
NCCCC[C@@H](C(=O)N1CCNCC1)n1cc(CN)nn1	-8	0	1	0	5	60*	3	47*
COc1cc(-c2nc(C(=O)NC3CCN(Cc4ccccc4)CC3)cc3c2[nH]c2ccccc23)cc(OC)c1OC	2	7	-37	2	14	56*	-1	49*
CCOc1cccc2sc(N(CCCN(C)C)C(=O)c3ccc(S(=O)(=O)N4CCc5ccccc5C4)cc3)nc12	5	9	0	3	13	91*	-1	110*
CCC(=O)NC(C)c1cc(Cl)c2ccccc2c1O (stereo not drawn)	12	1	-4	/	-5	51*	0	34
COc1ccc(-c2cc3ccccc3oc2=O)cc1NC(=S)NC(=O)c1ccc2c(c1)OCCO2	1	1	-35	1	13	49*	0	46*
C#CCOCCOCCOCCNc1nc(N2CCN(C(=O)[C@H]([C@@H](C)CC)n3cc([C@@H](N)Cc4ccc(O)cc4)nn3)CC2)nc(N2CCN(C(=O)[C@H](CCCCN)n3cc([C@@H](N)CO)nn3)CC2)n1	12	3	0	16	5	98*	-3	73*
CCNC(=S)NNC(=O)c1ccccn1	12	2	3	4	-2	90*	-1	87*
CCC(=O)c1cc2c(C)cc(=O)oc2c(C)c1O	21	2	-1	-4	-7	45*	-2	?
C=CCNC(=S)NN=C1CCS(=O)(=O)c2ccccc21	/	/	6	/	/	/	/	/
O=C(NNC(=O)c1ccccn1)c1ccc(OC(F)F)cc1	6	/	-3	/	/	96*	59*	68*
CCOc1cc2c(C#N)c(N3CCNCC3)nc(N)c2c(N)n1	31	6	-288	5	3	63*	24	105*
COC(=O)c1c(-c2ccc(OC)cc2)oc2ccc(-c3cc(OC)c(OC)c(OC)c3)cc12	6	2	/	2	3	52*	-1	?
CC(=NOCC(=O)Nc1cc(C)cc(C)c1)c1ccc2c(c1)OCCO2	/	/	4	/	/	/	/	/
CN[C@H]1CC[C@@H](c2ccc(Cl)c(Cl)c2)c2ccccc21	-11	3	0	-2	9	/	-3	/
O=[N+]([O-])c1cccc(C(=NN=Cc2ccccc2Br)C23CN4CN(CN(C4)C2)C3)c1	/	/	4	/	/	/	/	/
CC(=O)/C(=C/N(C)C)C(=O)Nc1ccc(Cl)cc1Cl	-4	3	4	-1	0	1	/	/
COc1ccccc1NC(=O)c1c(N=Cc2cccc([N+](=O)[O-])c2)cnn1C	19	2	3	5	-5	77*	-2	86*
CCOC(=O)C1=C(COC(=O)c2ncc(Cl)c(Cl)c2Cl)NC(=O)NC1C (stereo not drawn)	-28	-1	1	-2	-1	76*	-2	87*
CCc1n[nH]c(=S)n1N=Cc1ccc2c(c1)OCO2	/	/	3	/	/	/	/	/
Cc1ccc(S(=O)(=O)Nc2ccc(N=Nc3ccc(O)cc3)cc2)cc1	21	5	-1	0	3	-16	/	/
CCCCOc1ccc(Cl)cc1Nc1nc(NCCO)nc(N2CCCC2)n1	7	2	2	3	-1	60*	-4	19
SMILES	PREPL inh	PP5 primary	UCH37 DUB inh	CTSL1 counter	PP1 inh	UBC13 inh	Casp3 UBC13 ctr	UBC13 confirm
C=CCn1c(=C(C#N)C(=O)NCCN2CCOCC2)sc(=Cc2ccsc2)c1=O	/	/	1	/	/	/	/	/
CCOc1ccc(C(C(=O)NCC2CCCO2)N(C(=O)c2snc(C(N)=O)c2N)c2ccc3c(c2)OCCO3)cc1 (stereo not drawn)	-7	3	-17	4	0	69*	2	64*
CCc1ccc(N2CC(C(=O)NN=Cc3ccccc3OC)CC2=O)cc1 (stereo not drawn)	/	/	1	/	/	/	/	/
Cc1c(C=NNC(=O)c2c[nH]c3ccccc23)cnn1C	/	/	3	/	/	/	/	/
CCOc1ccc(C=NNC(=O)c2c(C)nc3cc(C)ccn23)cc1	/	/	8	/	/	/	/	/
O=C(CCc1nnc2ccc(N3CCCC3)nn12)Nc1ccc(F)c(F)c1	2	0	-9	-2	-2	50*	-3	?
Cc1cccc(N(C(=O)c2snc(C(N)=O)c2N)C(C(=O)NC2CCCC2)c2ccc(C)o2)c1 (stereo not drawn)	11	1	-60	4	8	55*	1	39
C#CCOCCOCCOCCNc1nc(N2CCN(C(=O)[C@H]([C@@H](C)CC)n3cc([C@@H](N)Cc4ccc(O)cc4)nn3)CC2)nc(N2CCN(C(=O)[C@H](Cc3ccc(O)cc3)n3cc([C@@H](N)CC(C)C)nn3)CC2)n1	12	3	-1	11	1	45*	-4	29
Cc1ccc2[nH]c(O)c(N=NC(N)=S)c2c1	-8	4	14	6	4	79*	-2	96*
CC(=O)Nc1nnc(SCc2cc(=O)c(OC(=O)c3ccccc3)co2)s1	7	0	1	0	-2	-2	/	/
CCN1/C(=C2\SC(=S)N(Cc3ccccc3)C2=O)Sc2ccccc21	7	1	5	-2	2	-21	/	/
CCOC(=O)c1c(NC(=O)C(NCCN(C)C)c2ccccc2)sc2c1CCCC2 (stereo not drawn)	30	-2	-2	1	3	48*	-3	88*
COc1ccc(N(CC(=O)NN=C(C)c2ccc(OC)c(OC)c2)S(=O)(=O)c2ccccc2)cc1	/	/	-1	/	/	/	/	/
CC(C)C(OC(=O)c1cccs1)C(=O)NCc1ccco1 (stereo not drawn)	-6	-1	3	-4	-2	5	/	/
CC[C@H](CO)Nc1nc(Nc2cccc(Cl)c2)c2ncn(C(C)C)c2n1	15	4	0	0	0	77*	-2	67*
Nc1ccc2nc(CCCCCCc3nc4ccc(N)cc4[nH]3)[nH]c2c1	42	-2	-1	1	-2	6	/	/
NC(=S)N=Nc1c(O)n(C2OC(=O)c3ccccc32)c2ccccc12 (stereo not drawn)	8	1	-6	6	3	88*	0	104*
COc1ccc(C=Nn2c(C)cc(C)cc2=O)cc1	/	/	1	/	/	/	/	/
